# Where a name gives a salt, the structure may show the parent alone. The source made the active and inactive calls. The calls are words filed in the database; no cut-off is given here.
# Tests used:
# HeLa [1] = test: Cytotoxicity against human HeLa cells assessed as inhibition of growth incubated for 72 hrs by MTT assay; format: functional, cell-based
# Procedure, shortened: (§1)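 Cells grown in RPMI-1640 or DMEM with 10% heat-inactivated FBS. Exposed to six concentrations (100, 33, 10, 3.3, 1.0, 0.33 μM) for 72 h at 37 °C. MTT (5 mg/mL, 10 μL) added for 4 h, then medium removed and DMSO added, absorbance read at 570 nm. IC50 is the concentration giving 50% lower absorbance than control. Mean ± SD of three independent experiments; adriamycin positive control.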
# SMMC-7721 [2] = test: Cytotoxicity against human SMMC7721 cells assessed as inhibition of growth incubated for 72 hrs by MTT assay; format: functional, cell-based; conditions: SMMC-7721, 72 h; procedure, shortened: as §1
# HCT-116 [3] = test: Cytotoxicity against human HCT116 cells assessed as inhibition of growth incubated for 72 hrs by MTT assay; format: functional, cell-based; conditions: HCT-116, 72 h; procedure, shortened: as §1
# NCI-H460 [4] = test: Cytotoxicity against human NCI-H460 cells assessed as inhibition of growth incubated for 72 hrs by MTT assay; format: functional, cell-based; conditions: NCI-H460, 72 h; procedure, shortened: as §1
# SMMC-7721 [5] = test: Inhibition of MMP2 gene expression in human SMMC7721 cells at […] to 5.49 uM incubated for 24 hrs by real-time PCR analysis; format: functional, cell-based
# Procedure, shortened: (§2)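 SMMC7721 cells (5 × 10^5/well) treated with 0.61, 1.83 or 5.49 μM for 24 h. Total RNA analysed by SYBR Green qPCR using MMP-2 and MMP-9 specific primers. Cycling: 95 °C for 10 min, then 44 cycles of 95 °C 10 s, 60 °C 20 s, 72 °C 20 s. GAPDH internal control.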
# BGC-823 [6] = test: Cytotoxicity against human BGC823 cells assessed as inhibition of growth incubated for 72 hrs by MTT assay; format: functional, cell-based; conditions: BGC-823, 72 h; procedure, shortened: as §1
# SMMC-7721 [7] = test: Inhibition of MMP2 protein expression in human SMMC7721 cells at […] to 5.49 uM incubated for 24 hrs by Western blot analysis; format: functional, cell-based
# Procedure, shortened: (§3)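 SMMC7721 cells (5 × 10^5/well) treated with 0.61, 1.83 or 5.49 μM for 24 h, then lysed in RIPA buffer with protease inhibitors for 40 min on ice. Protein (60 μg) resolved on 10% SDS-PAGE and transferred to PVDF. Probed with MMP-2 or MMP-9 primary antibody and peroxidase-conjugated secondary, detected by chemiluminescence, normalized to GAPDH.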
# SMMC-7721 [8] = test: Cytotoxicity against human SMMC7721 cells assessed as inhibition of growth at 0.6 to 5.5 uM incubated for 24 hrs by MTT assay; format: functional, cell-based
# Procedure, shortened: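 SMMC7721 viability measured by MTT after exposure to 0, 0.61, 1.83, 5.49 or 16.5 μM for 0, 24, 48 and 72 h. Vehicle-treated cells served as control. Mean ± SD, n = 3.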
# SMMC-7721 [9] = test: Inhibition of MMP9 protein expression in human SMMC7721 cells at […] to 5.49 uM incubated for 24 hrs by Western blot analysis; format: functional, cell-based; procedure, shortened: as §3
# SMMC-7721 [10] = test: Inhibition of cell migration of human SMMC7721 cells incubated for 24 hrs by H and E staining based transwell chamber assay; format: functional
# Procedure, shortened: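 Transwell migration: 4 × 10^5 SMMC7721 cells in RPMI-1640 with 0.1% FBS plus 0.61, 1.83 or 5.49 μM placed in upper chamber; lower chamber held RPMI-1640 with 10% FBS. Cells on the lower membrane surface fixed in paraformaldehyde for 30 min and stained with H&E for 5 min. Methods give 6 h, legend gives 24 h. Vehicle control; mean ± SD, n = 3.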
# SMMC-7721 [11] = test: Inhibition of MMP9 gene expression in human SMMC7721 cells at […] to 5.49 uM incubated for 24 hrs by real-time PCR analysis; format: functional, cell-based; procedure, shortened: as §2
# [12] = target: Matrix metalloproteinase-9 (Homo sapiens) (UniProt P14780); test: Inhibition of MMP9 activity in human SMMC7721 cells incubated for 24 hrs by gelatin zymography; format: cell-based
# Procedure, shortened: (§4)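 SMMC7721 cells (2 × 10^5/well) treated with 0.61, 1.83 or 5.49 μM for 24 h. Culture supernatants run on 10% SDS-PAGE containing 0.1% gelatin. Gels washed in 2.5% Triton X-100 (three 1-h washes), then incubated 36 h at 37 °C in 50 mM Tris-HCl, 10 mM CaCl2, 1 μM ZnCl2, 0.2 M NaCl, pH 7.6. Coomassie R250 stain; bands at 72 kDa (MMP-2) and 92 kDa (MMP-9) quantified by densitometry. Mean ± SD, n = 3.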
# SMMC-7721 [13] = test: Inhibition of cell adhesion of human SMMC7721 cells at 0.61 to 5.49 uM incubated for 1 hr by matrigel based assay; format: functional
# Procedure, shortened: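 Wells coated overnight with Matrigel in 0.5% serum-free RPMI-1640, blocked with 2% BSA for 30 min and washed with PBS. SMMC7721 cells (2 × 10^4/well) added with 0.61, 1.83 or 5.49 μM and left to adhere for 1 h. Medium removed, 0.2% crystal violet applied for 10 min, dye dissolved in DMSO, OD read at 540 nm. Mean ± SD, n = 3.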
# [14] = target: 72 kDa type IV collagenase (Homo sapiens) (UniProt P08253); test: Inhibition of MMP2 activity in human SMMC7721 cells incubated for 24 hrs by gelatin zymography; format: cell-based; procedure, shortened: as §4
# NCI-H460 [15] = test: Cytotoxicity against human NCI-H460 cells assessed as inhibition of growth at 200 uM incubated for 72 hrs by MTT assay; format: functional; conditions: for inhibition at 200 µM: NCI-H460, 72 h
# SMMC-7721 [16] = test: Cytotoxicity against human SMMC7721 cells assessed as inhibition of growth at 200 uM incubated for 72 hrs by MTT assay; format: functional; conditions: for inhibition at 200 µM: SMMC-7721, 72 h
# HeLa [17] = test: Cytotoxicity against human HeLa cells assessed as inhibition of growth at 200 uM incubated for 72 hrs by MTT assay; format: functional
# HCT-116 [18] = test: Cytotoxicity against human HCT116 cells assessed as inhibition of growth at 200 uM incubated for 72 hrs by MTT assay; format: functional; conditions: for inhibition at 200 µM: HCT-116, 72 h
# BGC-823 [19] = test: Cytotoxicity against human BGC823 cells assessed as inhibition of growth at 200 uM incubated for 72 hrs by MTT assay; format: functional; conditions: for inhibition at 200 µM: BGC-823, 72 h
# Sequence of Matrix metalloproteinase-9 (Homo sapiens) (P14780 whole entry): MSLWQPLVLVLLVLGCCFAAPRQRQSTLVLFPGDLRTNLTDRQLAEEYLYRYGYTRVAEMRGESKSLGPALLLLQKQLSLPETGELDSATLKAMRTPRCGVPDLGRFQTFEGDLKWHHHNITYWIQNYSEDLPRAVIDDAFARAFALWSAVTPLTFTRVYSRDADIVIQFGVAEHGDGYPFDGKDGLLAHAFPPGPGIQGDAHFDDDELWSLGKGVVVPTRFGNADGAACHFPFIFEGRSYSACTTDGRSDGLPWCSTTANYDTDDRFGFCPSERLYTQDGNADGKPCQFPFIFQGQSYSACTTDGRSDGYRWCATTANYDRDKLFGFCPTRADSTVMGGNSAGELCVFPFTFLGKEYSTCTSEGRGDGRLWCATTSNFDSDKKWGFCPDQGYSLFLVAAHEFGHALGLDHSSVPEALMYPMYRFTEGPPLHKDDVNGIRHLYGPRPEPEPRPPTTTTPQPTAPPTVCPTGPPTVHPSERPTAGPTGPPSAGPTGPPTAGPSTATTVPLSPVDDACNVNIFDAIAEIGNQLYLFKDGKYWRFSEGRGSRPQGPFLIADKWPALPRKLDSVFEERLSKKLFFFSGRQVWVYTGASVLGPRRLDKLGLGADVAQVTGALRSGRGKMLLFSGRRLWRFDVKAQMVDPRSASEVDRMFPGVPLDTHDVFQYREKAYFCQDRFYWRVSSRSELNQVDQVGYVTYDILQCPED
# Sequence of 72 kDa type IV collagenase (Homo sapiens) (P08253 110-660 limits assumed): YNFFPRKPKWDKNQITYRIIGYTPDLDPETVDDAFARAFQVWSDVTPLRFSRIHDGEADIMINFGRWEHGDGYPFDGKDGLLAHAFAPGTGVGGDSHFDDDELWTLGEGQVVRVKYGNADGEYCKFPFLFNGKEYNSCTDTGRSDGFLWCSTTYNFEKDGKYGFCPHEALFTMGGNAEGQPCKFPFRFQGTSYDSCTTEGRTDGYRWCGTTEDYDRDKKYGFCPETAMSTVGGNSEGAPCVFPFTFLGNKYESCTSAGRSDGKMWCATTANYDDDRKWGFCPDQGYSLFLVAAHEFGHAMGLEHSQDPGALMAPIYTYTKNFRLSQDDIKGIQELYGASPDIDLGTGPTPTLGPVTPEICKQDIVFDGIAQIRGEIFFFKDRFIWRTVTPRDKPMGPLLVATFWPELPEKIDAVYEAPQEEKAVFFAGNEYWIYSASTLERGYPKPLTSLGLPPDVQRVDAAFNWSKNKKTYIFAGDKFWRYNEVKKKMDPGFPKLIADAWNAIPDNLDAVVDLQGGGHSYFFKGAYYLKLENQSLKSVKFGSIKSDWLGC
Structure (SMILES),IC50 (HeLa [1]),IC50 (SMMC-7721 [2]),IC50 (HCT-116 [3]),IC50 (NCI-H460 [4]),IC50 (BGC-823 [6]),inhibition at 200 µM (NCI-H460 [15]),inhibition at 200 µM (SMMC-7721 [16]),inhibition at 200 µM (HeLa [17]),inhibition at 200 µM (HCT-116 [18]),inhibition at 200 µM (BGC-823 [19]),also measured
CCCC(=O)[C@@H](C)[C@H]1O[C@@](O)([C@H](C)C(=O)OC[C@H](C)[C@H]2CC[C@]3(C)C[C@@H]4[C@H](CO)C[C@@H](O)[C@H]4[C@@](C)(O)C/C=C/23)[C@H](C)C[C@H]1C,7.6 µM,9.6 µM,5.8 µM,3.5 µM,10.5 µM,–,–,–,–,–,inhibition (SMMC-7721 [5]): Dose-dependent effect; inhibition (SMMC-7721 [7]): Active; Activity (SMMC-7721 [8]): inactive; inhibition (SMMC-7721 [9]): Active; inhibition (SMMC-7721 [10]): Dose-dependent effect; inhibition (SMMC-7721 [11]): Dose-dependent effect; inhibition [12]: Dose-dependent effect; inhibition (SMMC-7721 [13]): Active; inhibition [14]: Dose-dependent effect
CCC(=O)[C@@H](C)[C@H]1O[C@@](O)([C@@H](C)C(=O)OC[C@H](C)[C@H]2CC[C@]3(C)C[C@@H]4[C@H](CO)C[C@@H](O)[C@H]4[C@@](C)(O)C/C=C/23)[C@H](C)C[C@H]1C,9.3 µM,14.1 µM,8 µM,6.1 µM,9.5 µM,–,–,–,–,–,–
CCC(=O)[C@@H](C)[C@H]1O[C@@](O)([C@H](C)C(=O)OC[C@H](C)[C@H]2CC[C@]3(C)C[C@@H]4[C@H](CO)C[C@@H](O)[C@H]4[C@@](C)(O)C/C=C/23)[C@H](C)C[C@H]1C,6.7 µM,8.9 µM,6.7 µM,4.1 µM,7 µM,–,–,–,–,–,–
CC(C)[C@@]1(O)CC[C@]2(C)C[C@@H]3[C@H](CO)C[C@@H](O)[C@H]3[C@@](C)(O)C/C=C\21,> 100 µM,> 100 µM,> 100 µM,> 100 µM,> 100 µM,–,–,–,–,–,inhibition (NCI-H460 [15]): inactive; inhibition (SMMC-7721 [16]): inactive; inhibition (HeLa [17]): inactive; inhibition (HCT-116 [18]): inactive; inhibition (BGC-823 [19]): inactive
CC(C)[C@H]1CC[C@]2(C)C[C@@H]3[C@H](CO)C[C@@H](O)[C@H]3[C@@](C)(O)C/C=C/12,> 100 µM,> 100 µM,> 100 µM,> 100 µM,> 100 µM,90%,90%,90%,90%,90%,–
CC(C)[C@H]1C[C@@H](O)[C@]2(C)C[C@@H]3[C@H](CO)C[C@@H](O)[C@H]3[C@@](C)(O)C/C=C/12,> 100 µM,> 100 µM,> 100 µM,> 100 µM,> 100 µM,50%,50%,50%,50%,50%,–
COc1cccc2c1C(=O)c1c(O)c3c(c(O)c1C2=O)C[C@@](O)(C(=O)CO)C[C@@H]3O[C@H]1C[C@H](N)[C@H](O)[C@H](C)O1 [DOXORUBICIN HYDROCHLORIDE],–,2.2 µM,1.4 µM,1 µM,1.5 µM,–,–,–,–,–,–
CC(C)[C@H]1C[C@H](O)[C@]2(C)C[C@@H]3[C@H](CO)C[C@@H](O)[C@H]3[C@@](C)(O)C/C=C/12,> 100 µM,> 100 µM,> 100 µM,> 100 µM,> 100 µM,50%,50%,50%,50%,50%,–
